# Results taken from publication PMC5741288 (Pain Reports, 2016).
# Experiment: Treatment-emergent adverse events, tolerability
# Format: in vivo, healthy men
# How it was run: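 Healthy men received single oral tablet doses (part 1: 1–225 mg; part 2: 10, 50 mg) or placebo under double-blind randomisation. Treatment-emergent adverse events were recorded along with clinical laboratory tests, ECG, oral temperature, vital signs and physical examinations, through follow-up.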
structure (smiles),measurement,setting,value
"CC(C)(O)c1ccccc1-c1ccc2[nH]c(/C=C/c3ccc(C(F)(F)F)cc3)nc2c1 [JNJ-39439335, trans-2-(2-{2-[2-(4-Trifluoromethyl-phenyl)-vinyl]-1H-benzimidazol-5-yl}-phenyl)-propan-2-ol]",Doses at which thermohypoesthesia occurred,in vivo,≥ 10 mg
same,Participants with minor or first-degree burns on the hand or the mouth,of 79 participants receiving JNJ-39439335,7 participants
same,TEAE Agusia,"part 1, 1 mg (N = 6)",0 n (%)
same,TEAE Back pain,"part 1, 1 mg (N = 6)",0 n (%)
same,TEAE Burning sensation,"part 1, 1 mg (N = 6)",0 n (%)
same,TEAE Chills,"part 1, 1 mg (N = 6)",0 n (%)
same,TEAE Dizziness,"part 1, 1 mg (N = 6)",0 n (%)
same,TEAE Dizziness postural,"part 1, 1 mg (N = 6)",1 (17) n (%)
same,TEAE Dysgeusia,"part 1, 1 mg (N = 6)",0 n (%)
same,TEAE Fatigue,"part 1, 1 mg (N = 6)",1 (17) n (%)
same,TEAE Feeling cold,"part 1, 1 mg (N = 6)",0 n (%)
same,TEAE Feeling hot,"part 1, 1 mg (N = 6)",0 n (%)
same,TEAE Headache,"part 1, 1 mg (N = 6)",0 n (%)
same,TEAE Hematoma,"part 1, 1 mg (N = 6)",0 n (%)
same,TEAE Hyperhidrosis,"part 1, 1 mg (N = 6)",0 n (%)
same,TEAE Hypoesthesia,"part 1, 1 mg (N = 6)",0 n (%)
same,TEAE Hypogeusia,"part 1, 1 mg (N = 6)",0 n (%)
same,TEAE Nausea,"part 1, 1 mg (N = 6)",0 n (%)
same,TEAE Paresthesia,"part 1, 1 mg (N = 6)",0 n (%)
same,TEAE Pruritus,"part 1, 1 mg (N = 6)",0 n (%)
same,TEAE Pyrexia,"part 1, 1 mg (N = 6)",0 n (%)
same,TEAE Rhinitis,"part 1, 1 mg (N = 6)",0 n (%)
same,TEAE Thermal burn,"part 1, 1 mg (N = 6)",0 n (%)
same,TEAE Thermohypoesthesia,"part 1, 1 mg (N = 6)",0 n (%)
same,Total no. participants with AEs,"part 1, 1 mg (N = 6)",2 (33) n (%)
same,TEAE Agusia,"part 1, 2 mg (N = 6)",0 n (%)
same,TEAE Back pain,"part 1, 2 mg (N = 6)",0 n (%)
same,TEAE Burning sensation,"part 1, 2 mg (N = 6)",0 n (%)
same,TEAE Chills,"part 1, 2 mg (N = 6)",0 n (%)
same,TEAE Dizziness,"part 1, 2 mg (N = 6)",0 n (%)
same,TEAE Dizziness postural,"part 1, 2 mg (N = 6)",0 n (%)
same,TEAE Dysgeusia,"part 1, 2 mg (N = 6)",0 n (%)
same,TEAE Fatigue,"part 1, 2 mg (N = 6)",0 n (%)
same,TEAE Feeling cold,"part 1, 2 mg (N = 6)",0 n (%)
same,TEAE Feeling hot,"part 1, 2 mg (N = 6)",0 n (%)
same,TEAE Headache,"part 1, 2 mg (N = 6)",1 (17) n (%)
same,TEAE Hematoma,"part 1, 2 mg (N = 6)",1 (17) n (%)
same,TEAE Hyperhidrosis,"part 1, 2 mg (N = 6)",0 n (%)
same,TEAE Hypoesthesia,"part 1, 2 mg (N = 6)",1 (17) n (%)
same,TEAE Hypogeusia,"part 1, 2 mg (N = 6)",0 n (%)
same,TEAE Nausea,"part 1, 2 mg (N = 6)",0 n (%)
same,TEAE Paresthesia,"part 1, 2 mg (N = 6)",0 n (%)
same,TEAE Pruritus,"part 1, 2 mg (N = 6)",0 n (%)
same,TEAE Pyrexia,"part 1, 2 mg (N = 6)",0 n (%)
same,TEAE Rhinitis,"part 1, 2 mg (N = 6)",0 n (%)
same,TEAE Thermal burn,"part 1, 2 mg (N = 6)",0 n (%)
same,TEAE Thermohypoesthesia,"part 1, 2 mg (N = 6)",0 n (%)
same,Total no. participants with AEs,"part 1, 2 mg (N = 6)",3 (50) n (%)
same,TEAE Agusia,"part 1, 5 mg (N = 6)",0 n (%)
same,TEAE Back pain,"part 1, 5 mg (N = 6)",0 n (%)
same,TEAE Burning sensation,"part 1, 5 mg (N = 6)",0 n (%)
same,TEAE Chills,"part 1, 5 mg (N = 6)",0 n (%)
same,TEAE Dizziness,"part 1, 5 mg (N = 6)",0 n (%)
same,TEAE Dizziness postural,"part 1, 5 mg (N = 6)",0 n (%)
same,TEAE Dysgeusia,"part 1, 5 mg (N = 6)",0 n (%)
same,TEAE Fatigue,"part 1, 5 mg (N = 6)",0 n (%)
same,TEAE Feeling cold,"part 1, 5 mg (N = 6)",1 (17) n (%)
same,TEAE Feeling hot,"part 1, 5 mg (N = 6)",1 (17) n (%)
same,TEAE Headache,"part 1, 5 mg (N = 6)",0 n (%)
same,TEAE Hematoma,"part 1, 5 mg (N = 6)",0 n (%)
same,TEAE Hyperhidrosis,"part 1, 5 mg (N = 6)",0 n (%)
same,TEAE Hypoesthesia,"part 1, 5 mg (N = 6)",0 n (%)
same,TEAE Hypogeusia,"part 1, 5 mg (N = 6)",0 n (%)
same,TEAE Nausea,"part 1, 5 mg (N = 6)",0 n (%)
same,TEAE Paresthesia,"part 1, 5 mg (N = 6)",0 n (%)
same,TEAE Pruritus,"part 1, 5 mg (N = 6)",0 n (%)
same,TEAE Pyrexia,"part 1, 5 mg (N = 6)",4 (67) n (%)
same,TEAE Rhinitis,"part 1, 5 mg (N = 6)",0 n (%)
same,TEAE Thermal burn,"part 1, 5 mg (N = 6)",0 n (%)
same,TEAE Thermohypoesthesia,"part 1, 5 mg (N = 6)",0 n (%)
same,Total no. participants with AEs,"part 1, 5 mg (N = 6)",4 (67) n (%)
same,TEAE Agusia,"part 1, 10 mg (N = 6)",0 n (%)
same,TEAE Back pain,"part 1, 10 mg (N = 6)",0 n (%)
same,TEAE Burning sensation,"part 1, 10 mg (N = 6)",0 n (%)
same,TEAE Chills,"part 1, 10 mg (N = 6)",0 n (%)
same,TEAE Dizziness,"part 1, 10 mg (N = 6)",1 (17) n (%)
same,TEAE Dizziness postural,"part 1, 10 mg (N = 6)",2 (33) n (%)
same,TEAE Dysgeusia,"part 1, 10 mg (N = 6)",0 n (%)
same,TEAE Fatigue,"part 1, 10 mg (N = 6)",0 n (%)
same,TEAE Feeling cold,"part 1, 10 mg (N = 6)",0 n (%)
same,TEAE Feeling hot,"part 1, 10 mg (N = 6)",0 n (%)
same,TEAE Headache,"part 1, 10 mg (N = 6)",1 (17) n (%)
same,TEAE Hematoma,"part 1, 10 mg (N = 6)",0 n (%)
same,TEAE Hyperhidrosis,"part 1, 10 mg (N = 6)",1 (17) n (%)
same,TEAE Hypoesthesia,"part 1, 10 mg (N = 6)",0 n (%)
same,TEAE Hypogeusia,"part 1, 10 mg (N = 6)",0 n (%)
same,TEAE Nausea,"part 1, 10 mg (N = 6)",1 (17) n (%)
same,TEAE Orthostatic hypotension,"part 1, 10 mg (N = 6)",2 (33) n (%)
same,TEAE Paresthesia,"part 1, 10 mg (N = 6)",1 (17) n (%)
same,TEAE Pruritus,"part 1, 10 mg (N = 6)",1 (17) n (%)
same,TEAE Pyrexia,"part 1, 10 mg (N = 6)",5 (83) n (%)
same,TEAE Rhinitis,"part 1, 10 mg (N = 6)",2 (33) n (%)
same,TEAE Thermal burn,"part 1, 10 mg (N = 6)",0 n (%)
same,TEAE Thermohypoesthesia,"part 1, 10 mg (N = 6)",3 (50) n (%)
same,Total no. participants with AEs,"part 1, 10 mg (N = 6)",6 (100) n (%)
same,TEAE Agusia,"part 1, 15 mg (N = 6)",0 n (%)
same,TEAE Back pain,"part 1, 15 mg (N = 6)",0 n (%)
same,TEAE Burning sensation,"part 1, 15 mg (N = 6)",0 n (%)
same,TEAE Chills,"part 1, 15 mg (N = 6)",0 n (%)
same,TEAE Dizziness,"part 1, 15 mg (N = 6)",1 (17) n (%)
same,TEAE Dizziness postural,"part 1, 15 mg (N = 6)",1 (17) n (%)
same,TEAE Dysgeusia,"part 1, 15 mg (N = 6)",1 (17) n (%)
same,TEAE Fatigue,"part 1, 15 mg (N = 6)",0 n (%)
same,TEAE Feeling cold,"part 1, 15 mg (N = 6)",4 (67) n (%)
same,TEAE Feeling hot,"part 1, 15 mg (N = 6)",5 (83) n (%)
same,TEAE Headache,"part 1, 15 mg (N = 6)",0 n (%)
same,TEAE Hematoma,"part 1, 15 mg (N = 6)",0 n (%)
same,TEAE Hyperhidrosis,"part 1, 15 mg (N = 6)",3 (50) n (%)
same,TEAE Hypoesthesia,"part 1, 15 mg (N = 6)",0 n (%)
same,TEAE Hypogeusia,"part 1, 15 mg (N = 6)",2 (33) n (%)
same,TEAE Nausea,"part 1, 15 mg (N = 6)",0 n (%)
same,TEAE Paresthesia,"part 1, 15 mg (N = 6)",2 (33) n (%)
same,TEAE Pruritus,"part 1, 15 mg (N = 6)",1 (17) n (%)
same,TEAE Pyrexia,"part 1, 15 mg (N = 6)",4 (67) n (%)
same,TEAE Rhinitis,"part 1, 15 mg (N = 6)",0 n (%)
same,TEAE Thermal burn,"part 1, 15 mg (N = 6)",0 n (%)
same,TEAE Thermohypoesthesia,"part 1, 15 mg (N = 6)",5 (83) n (%)
same,Total no. participants with AEs,"part 1, 15 mg (N = 6)",6 (100) n (%)
same,TEAE Agusia,"part 1, 15 mg R (N = 6)",0 n (%)
same,TEAE Back pain,"part 1, 15 mg R (N = 6)",0 n (%)
same,TEAE Burning sensation,"part 1, 15 mg R (N = 6)",0 n (%)
same,TEAE Chills,"part 1, 15 mg R (N = 6)",0 n (%)
same,TEAE Dizziness,"part 1, 15 mg R (N = 6)",0 n (%)
same,TEAE Dizziness postural,"part 1, 15 mg R (N = 6)",0 n (%)
same,TEAE Dysgeusia,"part 1, 15 mg R (N = 6)",0 n (%)
same,TEAE Fatigue,"part 1, 15 mg R (N = 6)",0 n (%)
same,TEAE Feeling cold,"part 1, 15 mg R (N = 6)",3 (50) n (%)
same,TEAE Feeling hot,"part 1, 15 mg R (N = 6)",3 (50) n (%)
same,TEAE Headache,"part 1, 15 mg R (N = 6)",0 n (%)
same,TEAE Hematoma,"part 1, 15 mg R (N = 6)",0 n (%)
same,TEAE Hyperhidrosis,"part 1, 15 mg R (N = 6)",0 n (%)
same,TEAE Hypoesthesia,"part 1, 15 mg R (N = 6)",1 (17) n (%)
same,TEAE Hypogeusia,"part 1, 15 mg R (N = 6)",0 n (%)
same,TEAE Nausea,"part 1, 15 mg R (N = 6)",0 n (%)
same,TEAE Paresthesia,"part 1, 15 mg R (N = 6)",2 (33) n (%)
same,TEAE Pruritus,"part 1, 15 mg R (N = 6)",0 n (%)
same,TEAE Pyrexia,"part 1, 15 mg R (N = 6)",2 (33) n (%)
same,TEAE Rhinitis,"part 1, 15 mg R (N = 6)",0 n (%)
same,TEAE Thermal burn,"part 1, 15 mg R (N = 6)",0 n (%)
same,TEAE Thermohypoesthesia,"part 1, 15 mg R (N = 6)",2 (33) n (%)
same,Total no. participants with AEs,"part 1, 15 mg R (N = 6)",6 (100) n (%)
same,TEAE Agusia,"part 1, 30 mg (N = 5)",0 n (%)
same,TEAE Back pain,"part 1, 30 mg (N = 5)",2 (40) n (%)
